Columns and labels:
HEK293 [1] = assay: Inhibition of NF-kappaB expressed in HEK293 cells assessed as inhibition of TNF-alpha-induced transcriptional activation at 1 uM treated 24 hrs before TNFalpha challenge by luciferase reporter gene assay relative to control; format: cell-based
In short: (§1)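 Luciferase reporter screen with each sample in triplicate in two or three independent experiments. Values are the average of those experiments. Rapamycin served as the reference eIF-4E inhibitor.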

[2] = molecular target: Eukaryotic translation initiation factor 4E (Homo sapiens) (UniProt P06730); assay: Inhibition of eIF-4E expressed in human FaDu cells assessed as inhibition of translational activation at 1 uM by luciferase reporter gene assay relative to control; format: cell-based; in short: as §1
[3] = molecular target: Transcription factor Jun (Homo sapiens) (UniProt P05412); assay: Inhibition of AP1 expressed in HEK293 cells assessed as inhibition of PMA-induced transcriptional activation at 1 uM treated 24 hrs before PMA challenge by luciferase reporter gene assay relative to control; format: cell-based; in short: as §1
[4] = Inhibition of NF-kappaB expressed in HEK293 cells assessed as inhibition of TNF-alpha-induced transcriptional activation treated 24 hrs before TNFalpha challenge by luciferase reporter gene assay; format: cell-based
In short: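 Six-point dose response […] in ½-log steps, screened as in the primary reporter assay. IC50 calculated from the dose-response data.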

HEK293 [5] = assay: Inhibition of NF-kappaB expressed in HEK293 cells assessed as inhibition of TNF-alpha-induced transcriptional activation at 3.3 uM treated 2 hrs before TNFalpha challenge measured after 24 hrs by luciferase reporter gene assay relative to control; format: cell-based
In short: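 Stably transfected NF-κB reporter cells plated, then after 24 h pretreated with compound at six concentrations for 2 h before 20 ng/ml TNF-α induction. Cells later lysed, luciferase activity read and normalized.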

[6] = Inhibition of NF-kappaB expressed in HEK293 cells assessed as inhibition of TNF-alpha-induced transcriptional activation treated 2 hrs before TNFalpha challenge measured after 24 hrs by luciferase reporter gene assay; format: cell-based
In short: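 Stably transfected NF-κB luciferase reporter cells were plated, and 24 h later given test compound at six concentrations for 2 h. TNF-α was then added at 20 ng/ml to induce transcription. Cells were then lysed, luciferase activity was recorded, and values were normalised.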

FaDu = assay: Cytotoxicity against human FADU cells assessed as growth inhibition at 3.3 uM by MTT assay; format: functional

Sequence of Transcription factor Jun (Homo sapiens) (P05412 whole entry): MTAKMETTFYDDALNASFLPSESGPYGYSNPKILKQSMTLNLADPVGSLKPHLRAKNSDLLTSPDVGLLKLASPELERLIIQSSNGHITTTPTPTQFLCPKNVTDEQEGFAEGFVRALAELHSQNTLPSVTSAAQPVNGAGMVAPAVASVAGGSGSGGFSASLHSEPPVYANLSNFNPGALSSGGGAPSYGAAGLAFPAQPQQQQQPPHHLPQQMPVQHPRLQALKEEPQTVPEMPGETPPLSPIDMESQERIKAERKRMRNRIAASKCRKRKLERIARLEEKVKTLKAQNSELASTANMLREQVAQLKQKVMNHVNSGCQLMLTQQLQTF
Sequence of Eukaryotic translation initiation factor 4E (Homo sapiens) (P06730 whole entry): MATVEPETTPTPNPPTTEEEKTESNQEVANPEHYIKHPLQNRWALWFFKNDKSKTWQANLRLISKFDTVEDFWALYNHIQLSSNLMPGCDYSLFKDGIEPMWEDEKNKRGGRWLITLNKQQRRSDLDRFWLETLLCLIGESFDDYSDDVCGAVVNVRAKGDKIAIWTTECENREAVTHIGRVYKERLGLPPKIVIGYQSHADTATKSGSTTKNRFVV

| Structure (SMILES) | inhibition [2] [%] | inhibition [3] [%] | IC50 [4] [µM] | inhibition (HEK293 [1]) [%] | inhibition (HEK293 [5]) [%] | IC50 [6] [µM] | inhibition at 3.3 µM (FaDu) [%] |
| --- | --- | --- | --- | --- | --- | --- | --- |
| CCOC(=O)Nc1nc(-c2ccccc2)c(-c2nc3ccccc3c(=O)n2-c2ccc(Cl)cc2)s1 | 18 | 20 | – | 24 | – | – | – |
| Cc1nc(Nc2ccccc2)sc1-c1nc2ccccc2c(=O)n1-c1ccc(Cl)cc1 | 67 | 29 | – | 66 | – | 5.5 | – |
| CCOC(=O)Nc1nc(C)c(-c2nc3ccccc3c(=O)n2-c2ccc(Cl)cc2)s1 | 50 | 30 | 16 | 54 | > 70 | – | – |
| CNc1nc(C)c(-c2nc3ccccc3c(=O)n2-c2ccc(Cl)cc2)s1 | 61 | – | 12 | 80 | – | 3.3 | 20 |
| CNc1nc(-c2ccccc2)c(-c2nc3ccccc3c(=O)n2-c2ccc(Cl)cc2)s1 | 40 | 67 | > 250 | 72 | – | – | – |
| Cc1nc(Nc2ccc(Cl)cc2)sc1-c1nc2ccccc2c(=O)n1-c1ccc(Cl)cc1 | 26 | 75 | 15 | 79 | – | – | – |
| O=c1c2ccccc2nc(-c2sc(Nc3ccc(Cl)cc3)nc2-c2ccccc2)n1-c1ccc(Cl)cc1 | 34 | 47 | 3.3 | 62 | > 70 | – | – |

The next lines start with results.

| inhibition [2] [%] | inhibition [3] [%] | IC50 [4] [µM] | Structure (SMILES) | inhibition (HEK293 [1]) [%] | inhibition (HEK293 [5]) [%] | IC50 [6] [µM] | inhibition at 3.3 µM (FaDu) [%] |
| --- | --- | --- | --- | --- | --- | --- | --- |
| 30 | 26 | – | O=C(Nc1nc(-c2ccccc2)c(-c2nc3ccccc3c(=O)n2-c2ccccc2)s1)c1ccccc1 | 43 | – | – | – |
| – | 57 | – | O=c1c2ccccc2nc(-c2sc(Nc3ccc(Cl)cc3)nc2-c2ccccc2)n1-c1ccccc1 | 71 | – | – | – |
| 37 | 51 | – | O=c1c2ccccc2nc(-c2sc(Nc3ccccc3)nc2-c2ccccc2)n1-c1ccccc1 | 71 | – | – | – |
| 38 | 39 | – | O=c1c2ccccc2nc(-c2sc(Nc3ccccc3)nc2-c2ccccc2)n1-c1ccc(Cl)cc1 | 67 | – | – | – |
| 31 | 8 | – | COc1ccc(-n2c(-c3sc(NC(=O)c4ccccc4)nc3-c3ccccc3)nc3ccccc3c2=O)cc1 | 12 | – | – | – |
| 32 | 59 | 20 | COc1ccc(-n2c(-c3sc(Nc4ccc(Cl)cc4)nc3-c3ccccc3)nc3ccccc3c2=O)cc1 | 46 | > 70 | – | – |
| 39 | 36 | – | O=C(Nc1nc(-c2ccccc2)c(-c2nc3ccccc3c(=O)n2-c2ccc(Cl)cc2)s1)c1ccccc1 | 73 | – | – | – |
| – | 7 | > 10 | CCOC(=O)Nc1nc(-c2ccccc2)c(-c2nc3ccccc3c(=O)n2-c2ccccc2)s1 | 32 | – | – | – |
| 33 | 58 | – | CNc1nc(-c2ccccc2)c(-c2nc3ccccc3c(=O)n2-c2ccccc2)s1 | 71 | – | – | – |
| 15 | 34 | – | CCOC(=O)Nc1nc(-c2ccccc2)c(-c2nc3ccccc3c(=O)n2-c2ccc(OC)cc2)s1 | 29 | – | – | – |
| 16 | 19 | – | COc1ccc(-n2c(-c3sc(Nc4ccccc4)nc3-c3ccccc3)nc3ccccc3c2=O)cc1 | 63 | – | – | – |
